Laboratory results: ChEMBL document CHEMBL1140534, “Heteroaryl beta-tetralin ureas as novel antagonists of human TRPV1” (Bioorg Med Chem Lett, 2007)

Legend:
[1] = biological target: T1, Transient receptor potential cation channel subfamily V member 1 (Homo sapiens, UniProt Q8NER1); assay: Antagonist activity at human recombinant TRPV1 expressed in HEK293 cells assessed as inhibition of capsaicin-induced calcium by FLIPR method; assay type: functional, cell-based
How it was run: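 Stably transfected hTRPV1/HEK293 cells grown on poly-D-lysine for 2 days, then loaded with Fluo-3/AM for 1 h. Each well receives a single compound concentration. Intracellular Ca2+ is read by FLIPR for 3 min before capsaicin is added at a final 15 nM to fully activate TRPV1. Antagonist potency is reported as IC50.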

[2] = biological target: T1, Transient receptor potential cation channel subfamily V member 1; assay: Displacement of [3H]RTX from human TRPV1 expressed in HEK293 cells; assay type: cell-based
How it was run: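 Membranes from hTRPV1/HEK293 cells, prepared in HEPES buffer pH 7.4 (20 mM HEPES, NaCl, sucrose, MgCl2, CaCl2, KCl). Incubated 60 min at 37 °C with 0.3–0.6 nM [3H]-RTX. Samples cooled on ice, alpha-acid glycoprotein added, then centrifuged and pellets counted by scintillation. Nonspecific binding defined with 200 nM unlabeled RTX. Reported as Ki.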

T1 sequence (Q8NER1 whole entry): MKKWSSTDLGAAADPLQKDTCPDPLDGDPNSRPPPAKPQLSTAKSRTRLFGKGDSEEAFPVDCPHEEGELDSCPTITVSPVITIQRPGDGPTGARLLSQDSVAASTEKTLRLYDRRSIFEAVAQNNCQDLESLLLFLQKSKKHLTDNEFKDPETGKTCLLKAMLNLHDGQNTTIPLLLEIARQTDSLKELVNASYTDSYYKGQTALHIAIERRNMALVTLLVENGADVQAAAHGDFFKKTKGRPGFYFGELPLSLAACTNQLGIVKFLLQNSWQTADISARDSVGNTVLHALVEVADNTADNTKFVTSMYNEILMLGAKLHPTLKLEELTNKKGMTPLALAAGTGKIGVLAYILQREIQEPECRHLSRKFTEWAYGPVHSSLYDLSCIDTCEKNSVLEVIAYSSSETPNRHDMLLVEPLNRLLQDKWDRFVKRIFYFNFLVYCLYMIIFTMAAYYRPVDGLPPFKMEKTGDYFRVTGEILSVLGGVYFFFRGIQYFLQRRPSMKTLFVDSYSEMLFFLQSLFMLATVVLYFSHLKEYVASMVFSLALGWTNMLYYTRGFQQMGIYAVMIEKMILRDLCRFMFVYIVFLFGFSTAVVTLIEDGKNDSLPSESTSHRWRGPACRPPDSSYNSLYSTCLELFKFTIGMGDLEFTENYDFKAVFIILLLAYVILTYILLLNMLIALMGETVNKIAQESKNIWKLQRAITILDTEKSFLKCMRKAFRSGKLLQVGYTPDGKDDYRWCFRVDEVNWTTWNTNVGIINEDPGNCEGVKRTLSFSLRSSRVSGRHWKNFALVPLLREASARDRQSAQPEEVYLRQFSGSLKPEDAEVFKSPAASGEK

SMILES | IC50 [1] | Ki [2]
O=C(Nc1cccc2cnccc12)NC1CCc2cc(F)ccc2C1CC1CC1 (centres undefined) | 350 nM | 0.8 nM
O=C(Nc1cccc2cnccc12)NC1CCc2cc(O)ccc2C1Cc1ccccc1 (centres undefined) | 200 nM | –
COc1ccc(CC2c3ccc(OC)cc3CCC2NC(=O)Nc2cccc3cnccc23)cc1 (centres undefined) | 36 nM | 8 nM
O=C(Nc1cccc2ccc(O)cc12)NC1CCc2cc(F)ccc2C1Cc1ccc(C(F)(F)F)cc1 (centres undefined) | 360 nM | 22 nM
COc1ccc(C(C)CNC(=O)Nc2cccc3cnccc23)cc1 (centres undefined) | 680 nM | 1290 nM
O=C(Nc1cccc2cnccc12)NC1CCc2ccccc2C1Cc1ccccc1 (centres undefined) | 20 nM | 4 nM
COc1ccc2c(c1)CCC(NC(=O)Nc1cccc3cnccc13)C2Cc1ccccc1 (centres undefined) | 25 nM | 3 nM
COc1ccc(C(CNC(=O)Nc2cccc3cnccc23)Cc2cccnc2)cc1 (centres undefined) | 184 nM | 578 nM
COc1ccc(C(CNC(=O)Nc2cccc3cnccc23)Cc2ccccc2)cc1 (centres undefined) | 14 nM | 6 nM
O=C(NCC(Cc1ccccc1)c1ccc(F)cc1)Nc1cccc2cnccc12 (centres undefined) | 5 nM | 8 nM
O=C(Nc1cccc2cnccc12)NC1CCc2cc(F)ccc2C1Cc1ccccc1 (centres undefined) | 12 nM | 4 nM
O=C(Nc1cccc2cnccc12)NC1CCc2cc(Br)ccc2C1Cc1ccccc1 (centres undefined) | 17 nM | 2 nM
COc1ccc2c(c1)CCC(NC(=O)Nc1cccc3cnccc13)C2Cc1ccc(Br)cc1 (centres undefined) | 22 nM | 1 nM
O=C(Nc1cccc2cnccc12)NC1CCc2cc(F)ccc2C1Cc1ccc(C(F)(F)F)cc1 (centres undefined) | 10 nM | 1 nM
O=C(Nc1cccc2cnccc12)NC1CCc2cc(Cl)ccc2C1Cc1ccccc1 (centres undefined) | 63 nM | 11 nM
O=C(Nc1cccc2cnccc12)NC1CCc2ccc(Cl)cc2C1Cc1ccccc1 (centres undefined) | 86 nM | 5 nM
O=C(NCC(Cc1cccc(C(F)(F)F)c1)c1ccc(F)cc1)Nc1cccc2cnccc12 (centres undefined) | 19 nM | 20 nM
O=C(Nc1cccc2cnccc12)NC1CCc2cc(F)ccc2C1Cc1cccs1 (centres undefined) | 140 nM | 4 nM
C=CCC1c2ccc(F)cc2CCC1NC(=O)Nc1cccc2cnccc12 (centres undefined) | 100 nM | 2 nM
COc1ccc2c(c1)CCC(NC(=O)Nc1cccc3ccc(O)cc13)C2Cc1ccccc1 (centres undefined) | 60 nM | 10 nM
COc1cc2c(cc1OC)C(Cc1ccccc1)C(NC(=O)Nc1cccc3cnccc13)CC2 (centres undefined) | 230 nM | 20 nM
O=C(NCC(Cc1ccccc1)c1ccc(C(F)(F)F)cc1)Nc1cccc2cnccc12 (centres undefined) | – | 4 nM
COc1ccc2c(c1)CCC(NC(=O)Nc1cccc3cnccc13)C2Cc1ccc(C#N)cc1 (centres undefined) | 21 nM | 17 nM
COc1ccc2c(c1)CCC(NC(=O)Nc1cccc3cnccc13)C2Cc1cccnc1 (centres undefined) | > 1000 nM | –
N#CCC1c2ccc(Cl)cc2CCC1NC(=O)Nc1cccc2cnccc12 (centres undefined) | > 1000 nM | –
O=C(Nc1cccc2cnccc12)NC1CCc2c(Cl)cccc2C1Cc1ccccc1 (centres undefined) | 16 nM | 2 nM
COc1ccc2c(c1)CCC(NC(=O)Nc1cccc3cnccc13)C2Cc1cccc(Cl)c1 (centres undefined) | 13 nM | 2 nM
O=C(Nc1cccc2cnccc12)NC1CCc2cc(F)ccc2C1Cc1ccoc1 (centres undefined) | 83 nM | 16 nM
COc1ccc2c(c1)CCC(NC(=O)Nc1cccc3cnccc13)C2Cc1ccc(C(F)(F)F)cc1 (centres undefined) | 2 nM | 2 nM
